Laboratory results as given in ChEMBL document CHEMBL4152256, “Structure-activity relationship of new antimalarial 1-aryl-3-susbtituted propanol derivatives: Synthesis, preliminary toxicity profiling, parasite life cycle stage studies, target exploration, and targeted delivery” (Eur J Med Chem, 2018).
The source made the active and inactive calls. The rule behind the calls is not given here.

Tests used:
[1] = Genotoxicity in Salmonella typhimurium TA1535 harboring pSK1002 assessed as umu gene induction at 0.25 mg/ml in presence of Sprague-Dawley rat liver S9 fraction after by SOS/umu assay relative to control; format: toxicity, organism-based; conditions: salmonella enterica subsp. enterica serovar typhimurium, read-out: FC
[2] = Genotoxicity in Salmonella typhimurium TA1535 harboring pSK1002 assessed as umu gene induction at 1 mg/ml in absence of Sprague-Dawley rat liver S9 fraction after by SOS/umu assay relative to control; format: toxicity, organism-based; conditions: salmonella enterica subsp. enterica serovar typhimurium, read-out: FC
Plasmodium falciparum [3] = assay: Antiplasmodial activity against multidrug-resistant Plasmodium falciparum FCR-3 by [3H]-hypoxanthine incorporation assay; format: functional, organism-based, FCR-3/Gambia; conditions: Plasmodium falciparum, FCR-3/Gambia
Procedure, shortened: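 Blood-stage P. falciparum 3D7 and FCR-3 were tested by a modified [3H]-hypoxanthine incorporation assay. Chloroquine was the reference in all runs.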

Plasmodium falciparum [4] = assay: Antiplasmodial activity against multidrug-resistant Plasmodium falciparum C235 after 72 hrs by MSF assay; format: functional, organism-based; conditions: C235, 72 h
Procedure, shortened: (§1)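 D6 and C235 strains from the Walter Reed Army Institute of Research were tested by the Malaria SYBR Green-I fluorescence assay.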

Plasmodium berghei [5] = assay: Antiplasmodial activity against Plasmodium berghei ANKA infected in mouse assessed as inhibition of parasitemia at 50 mg/kg/day, po for 4 consecutive days starting from 2 hrs post infection by MSF assay relative to control; format: functional
Procedure, shortened: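 Swiss male mice (20 ± 2 g) infected ip with 10^7 P. berghei ANKA parasitized cells (day 0). Five per group dosed orally 2 h after infection and daily on days 0–3. Test compounds at 50 mg/kg/day in water:DMSO; chloroquine diphosphate at 3 mg/kg/day; vehicle controls. Parasitemia measured on day 4 by MSF assay; survival checked daily.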

Plasmodium falciparum [6] = assay: Antiplasmodial activity against Plasmodium falciparum D6 after 72 hrs by MSF assay; format: functional, organism-based; conditions: D6, 72 h; procedure, shortened: as §1
[7] = Genotoxicity in Salmonella typhimurium TA1535 harboring pSK1002 assessed as umu gene induction at 0.002 mg/ml in presence of Sprague-Dawley rat liver S9 fraction after by SOS/umu assay relative to control; format: toxicity, organism-based; conditions: salmonella enterica subsp. enterica serovar typhimurium, read-out: FC
[8] = Genotoxicity in Salmonella typhimurium TA1535 harboring pSK1002 assessed as survival at 0.002 mg/ml in presence of Sprague-Dawley rat liver S9 fraction after by SOS/umu assay relative to control; format: toxicity, organism-based; conditions: salmonella enterica subsp. enterica serovar typhimurium, read-out: Survival
[9] = Genotoxicity in Salmonella typhimurium TA1535 harboring pSK1002 assessed as survival at 0.001 mg/ml in absence of Sprague-Dawley rat liver S9 fraction after by SOS/umu assay relative to control; format: toxicity, organism-based; conditions: salmonella enterica subsp. enterica serovar typhimurium, read-out: Survival
[10] = Genotoxicity in Salmonella typhimurium TA1535 harboring pSK1002 assessed as survival at 0.5 mg/ml in presence of Sprague-Dawley rat liver S9 fraction after by SOS/umu assay relative to control; format: toxicity, organism-based; conditions: salmonella enterica subsp. enterica serovar typhimurium, read-out: Survival
[11] = Genotoxicity in Salmonella typhimurium TA1535 harboring pSK1002 assessed as umu gene induction at 0.25 mg/ml in absence of Sprague-Dawley rat liver S9 fraction after by SOS/umu assay relative to control; format: toxicity, organism-based; conditions: salmonella enterica subsp. enterica serovar typhimurium, read-out: FC
[12] = Genotoxicity in Salmonella typhimurium TA1535 harboring pSK1002 assessed as umu gene induction at 0.002 mg/ml in absence of Sprague-Dawley rat liver S9 fraction after by SOS/umu assay relative to control; format: toxicity, organism-based; conditions: salmonella enterica subsp. enterica serovar typhimurium, read-out: FC
Plasmodium berghei [13] = assay: Antiplasmodial activity against Plasmodium berghei ANKA infected in mouse assessed as mouse survival time at 50 mg/kg/day, po for 4 consecutive days starting from 2 hrs post infection by MSF assay; format: functional
Procedure, shortened: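 Swiss male mice (20 ± 2 g) infected i.p. with 10^7 P. berghei ANKA parasitized cells in 0.1 mL 0.9% saline (day 0). Oral dosing began 2 h post-infection and continued daily on days 0–3, five mice per batch. Test drugs were given at 50 mg/kg/day in water:DMSO and chloroquine diphosphate at 3 mg/kg/day; a vehicle control was included. Survival was checked daily, and parasitemia was read on day 4 by modified MSF assay.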

[14] = Genotoxicity in Salmonella typhimurium TA1535 harboring pSK1002 assessed as umu gene induction at 0.008 mg/ml in presence of Sprague-Dawley rat liver S9 fraction after by SOS/umu assay relative to control; format: toxicity, organism-based; conditions: salmonella enterica subsp. enterica serovar typhimurium, read-out: FC
[15] = Genotoxicity in Salmonella typhimurium TA1535 harboring pSK1002 assessed as survival at 0.25 mg/ml in absence of Sprague-Dawley rat liver S9 fraction after by SOS/umu assay relative to control; format: toxicity, organism-based; conditions: salmonella enterica subsp. enterica serovar typhimurium, read-out: Survival
[16] = Genotoxicity in Salmonella typhimurium TA1535 harboring pSK1002 assessed as umu gene induction at 0.5 mg/ml in absence of Sprague-Dawley rat liver S9 fraction after by SOS/umu assay relative to control; format: toxicity, organism-based; conditions: salmonella enterica subsp. enterica serovar typhimurium, read-out: FC
[17] = Genotoxicity in Salmonella typhimurium TA1535 harboring pSK1002 assessed as survival at 0.25 mg/ml in presence of Sprague-Dawley rat liver S9 fraction after by SOS/umu assay relative to control; format: toxicity, organism-based; conditions: salmonella enterica subsp. enterica serovar typhimurium, read-out: Survival
[18] = Solubility of the compound in DSPC:cholesterol:DSPE-PEG2000-Mal:DOPE-Rho lipid mixture at 250 uM; format: physicochemical
Procedure, shortened: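 Compound added at 250 µM drug to the initial liposome lipid mixture (10 mM total lipid); precipitation and UV-visible absorbance above 300 nm assessed after encapsulation, removal of unencapsulated material and extraction with 1% w/v SDS in RPMI-A.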

[19] = Genotoxicity in Salmonella typhimurium TA1535 harboring pSK1002 assessed as survival at 0.5 mg/ml in absence of Sprague-Dawley rat liver S9 fraction after by SOS/umu assay relative to control; format: toxicity, organism-based; conditions: salmonella enterica subsp. enterica serovar typhimurium, read-out: Survival
[20] = Genotoxicity in Salmonella typhimurium TA1535 harboring pSK1002 assessed as survival at 0.002 mg/ml in absence of Sprague-Dawley rat liver S9 fraction after by SOS/umu assay relative to control; format: toxicity, organism-based; conditions: salmonella enterica subsp. enterica serovar typhimurium, read-out: Survival
[21] = Genotoxicity in Salmonella typhimurium TA1535 harboring pSK1002 assessed as umu gene induction at 0.5 mg/ml in presence of Sprague-Dawley rat liver S9 fraction after by SOS/umu assay relative to control; format: toxicity, organism-based; conditions: salmonella enterica subsp. enterica serovar typhimurium, read-out: FC
Plasmodium falciparum [22] = assay: Binding affinity to Plasmodium falciparum GRP94 nucleotide binding domain at 0.5 mM by SYPRO orange dye based DSF analysis
Procedure, shortened: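 Recombinant P. falciparum Hsp90 or GRP94 nucleotide-binding domain (0.05–0.2 mg/mL, optimized per protein) in 25 mM HEPES pH 7.5, 250 mM NaCl. Compound final concentration was 0.5 mM, with SYPRO Orange at 1:1000. Samples were heated from 18 to 90 °C at 1 °C/min. Tm was taken as the Boltzmann-fit inflection point. ΔTm = Tm with ligand minus Tm without, and shifts beyond ±1 °C were counted significant.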

Plasmodium berghei [23] = assay: Antiplasmodial activity against GFP-fused Plasmodium berghei sporozoites infected in human HepG2A16 cells treated simultaneously with infection by fluorescence microscopic analysis; format: functional, organism-based
Procedure, shortened: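 HepG2-A16 cells (3 × 10^4/well, collagen-coated) infected with PbGFP sporozoites (5 × 10^3 to 1 × 10^4/well) and treated at the same time. Top concentration 10 µg/mL in DMEM, seven serial dilutions. Medium and compound renewed at 3 h and every 24 h. After 40 h at 37 °C: methanol fixation, anti-Plasmodium Hsp70 immunolabeling, Alexa 594 secondary, DAPI; high-content imaging.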

Plasmodium falciparum [24] = assay: Antiplasmodial activity against Plasmodium falciparum FCR-3 sporozoites infected in human primary hepatocytes treated simultaneously with infection by DAPI staining based HCS analysis; format: functional, organism-based, FCR-3/Gambia
[25] = Plasmodium berghei, HepG2A16, read-out: IC50

COc1ccccc1C1=CCN(CCC(O)c2ccc(F)cc2)CC1 (stereo not drawn)
fold induction at 0.25 mg/ml [1]: 1.1 | fold induction at 1 mg/ml [2]: 0.3 | IC50 (Plasmodium falciparum [3]): 1320 nM | IC50 (Plasmodium falciparum [4]): 3690 nM | inhibition in vivo at 50 mg/kg/day (Plasmodium berghei [5]): ≤ 50% | IC50 (Plasmodium falciparum [6]): 3730 nM | fold induction at 0.002 mg/ml [7]: 1.1 | viability at 0.002 mg/ml [8]: 87.2% | viability at 0.001 mg/ml [9]: 114% | viability at 0.5 mg/ml [10]: 82.1% | fold induction at 0.25 mg/ml [11]: 1.3 | fold induction at 0.002 mg/ml [12]: 1.1 | MSD (Plasmodium berghei [13]): 6 days | fold induction at 0.008 mg/ml [14]: 1 | viability at 0.25 mg/ml [15]: 92.3% | fold induction at 0.5 mg/ml [16]: 2.3 | viability at 0.25 mg/ml [17]: 73% | solubility [18]: Insoluble | viability at 0.5 mg/ml [19]: 19.4% | viability at 0.002 mg/ml [20]: 103% | fold induction at 0.5 mg/ml [21]: 1.3

N#Cc1ccc(N2CCC(NCCC(O)c3ccc(F)c4ccccc34)CC2)c(Cl)c1 (stereo not drawn)
Activity (Plasmodium falciparum [22]): inactive | IC50 (Plasmodium falciparum [3]): 90 nM | IC50 (Plasmodium berghei [23]; [25]): 3410 nM | IC50 (Plasmodium falciparum [4]): 170 nM | IC50 (Plasmodium falciparum [24]): Not Active | inhibition in vivo at 50 mg/kg/day (Plasmodium berghei [5]): ≤ 50% | IC50 (Plasmodium falciparum [6]): 120 nM | fold induction at 0.002 mg/ml [7]: 0.8 | viability at 0.002 mg/ml [8]: 148% | viability at 0.001 mg/ml [9]: 130% | fold induction at 0.002 mg/ml [12]: 1 | MSD (Plasmodium berghei [13]): 10 days | fold induction at 0.008 mg/ml [14]: 1.1 | viability at 0.002 mg/ml [20]: 117%

OC(CCN1CCN(c2ccccc2C(F)(F)F)CC1)c1ccc(F)cc1 (stereo not drawn)
fold induction at 0.25 mg/ml [1]: 1.3 | fold induction at 1 mg/ml [2]: 0.1 | IC50 (Plasmodium falciparum [3]): 1690 nM | fold induction at 0.002 mg/ml [7]: 1 | viability at 0.002 mg/ml [8]: 90.4% | viability at 0.001 mg/ml [9]: 111% | viability at 0.5 mg/ml [10]: 37.2% | fold induction at 0.25 mg/ml [11]: 0.5 | fold induction at 0.002 mg/ml [12]: 0.8 | fold induction at 0.008 mg/ml [14]: 1 | viability at 0.25 mg/ml [15]: 70.1% | fold induction at 0.5 mg/ml [16]: 0.2 | viability at 0.25 mg/ml [17]: 24.6% | solubility [18]: Insoluble | viability at 0.5 mg/ml [19]: 129% | viability at 0.002 mg/ml [20]: 110% | fold induction at 0.5 mg/ml [21]: 1.2

OC(CCN1CCN(C(c2ccccc2)c2ccccc2)CC1)c1ccc(F)c2ccccc12 (stereo not drawn)
Activity (Plasmodium falciparum [22]): inactive | IC50 (Plasmodium falciparum [3]): 330 nM | IC50 (Plasmodium berghei [23]; [25]): 5420 nM | IC50 (Plasmodium falciparum [4]): 170 nM | IC50 (Plasmodium falciparum [24]): Not Active | inhibition (Plasmodium berghei [5]): inactive | IC50 (Plasmodium falciparum [6]): 100 nM | fold induction at 0.002 mg/ml [7]: 0.8 | viability at 0.002 mg/ml [8]: 114% | viability at 0.001 mg/ml [9]: 81% | fold induction at 0.002 mg/ml [12]: 0.8 | MSD (Plasmodium berghei [13]): 9 days | fold induction at 0.008 mg/ml [14]: 0.4 | solubility [18]: Insoluble | viability at 0.002 mg/ml [20]: 77.8%

OC(CCN1CCN(c2ccccc2C(F)(F)F)CC1)c1ccc(F)c2ccccc12 (stereo in doubt; 55)
fold induction at 0.25 mg/ml [1]: 0.7 | fold induction at 1 mg/ml [2]: 0.3 | IC50 (Plasmodium falciparum [3]): 150 nM | IC50 (Plasmodium berghei [23]): Not Active | IC50 (Plasmodium falciparum [4]): 140 nM | IC50 (Plasmodium falciparum [6]): 100 nM | fold induction at 0.002 mg/ml [7]: 0.5 | viability at 0.002 mg/ml [8]: 120% | viability at 0.001 mg/ml [9]: 43.3% | viability at 0.5 mg/ml [10]: 168% | fold induction at 0.25 mg/ml [11]: 0.1 | fold induction at 0.002 mg/ml [12]: 0.8 | MSD (Plasmodium berghei [13]): 8 days | fold induction at 0.008 mg/ml [14]: 0.2 | viability at 0.25 mg/ml [15]: 207% | fold induction at 0.5 mg/ml [16]: 0.7 | viability at 0.25 mg/ml [17]: 95.4% | solubility [18]: Insoluble | viability at 0.5 mg/ml [19]: 175% | viability at 0.002 mg/ml [20]: 51.4% | fold induction at 0.5 mg/ml [21]: 0.4
